High-throughput results (PubChem BioAssay)
Compounds with a hit are over-represented: about 1.2% of the library has one in this group of screens.
Diaph inh CS – counter-screen for diaphorase-based assays: diaphorase inhibitors and chemical oxidizers; diaphorase resazurin-to-resorufin fluorescence, NADH, 16 min; bacterial (C. kluyveri) enzyme, not human; inhibition, % at 20 µM; 190,000 tested, 0.69% active;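 active means primary screen inhibition at 20 µM above a set limit, cut at about 50% in these data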;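 further: plate controls were DMSO with full reaction for no effect and wells lacking NADH for full effect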
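material = Clostridium kluyveri diaphorase enzyme | amount = 0.14 U/mL diaphorase, enzyme working solution | schedule = incubation 16 min, room temperature | detection = fluorescence of resorufin formed from resazurin, Ex 544/Em 590 nm | benchmarks = positive control minus NADH, DMSO neutral control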
G6PDH counter – counter-screen for G6PDH assay hits: L. mesenteroides G6PDH inhibition; inhibition, % at 5 µM; Purified L. mesenteroides G6PDH, diaphorase/resazurin coupled fluorescence, 45 min; 200,000 tested, 0.12% active; in the data active means inhibition above about 50%
HKDC1 inh – blocks human hexokinase HKDC1 activity | Q2TB90 | recombinant HKDC1, G6PDH/diaphorase resazurin coupled fluorescence | inhibition, % at 20 µM | 340,000 tested, 0.16% active | AID 493160;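 active means inhibition above about 35% when tested at 20 µM, limit read from the data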;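 further: plate controls were DMSO wells with enzyme for no effect and DMSO wells lacking enzyme for full effect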
Target sequence (Q2TB90 whole entry, looked up): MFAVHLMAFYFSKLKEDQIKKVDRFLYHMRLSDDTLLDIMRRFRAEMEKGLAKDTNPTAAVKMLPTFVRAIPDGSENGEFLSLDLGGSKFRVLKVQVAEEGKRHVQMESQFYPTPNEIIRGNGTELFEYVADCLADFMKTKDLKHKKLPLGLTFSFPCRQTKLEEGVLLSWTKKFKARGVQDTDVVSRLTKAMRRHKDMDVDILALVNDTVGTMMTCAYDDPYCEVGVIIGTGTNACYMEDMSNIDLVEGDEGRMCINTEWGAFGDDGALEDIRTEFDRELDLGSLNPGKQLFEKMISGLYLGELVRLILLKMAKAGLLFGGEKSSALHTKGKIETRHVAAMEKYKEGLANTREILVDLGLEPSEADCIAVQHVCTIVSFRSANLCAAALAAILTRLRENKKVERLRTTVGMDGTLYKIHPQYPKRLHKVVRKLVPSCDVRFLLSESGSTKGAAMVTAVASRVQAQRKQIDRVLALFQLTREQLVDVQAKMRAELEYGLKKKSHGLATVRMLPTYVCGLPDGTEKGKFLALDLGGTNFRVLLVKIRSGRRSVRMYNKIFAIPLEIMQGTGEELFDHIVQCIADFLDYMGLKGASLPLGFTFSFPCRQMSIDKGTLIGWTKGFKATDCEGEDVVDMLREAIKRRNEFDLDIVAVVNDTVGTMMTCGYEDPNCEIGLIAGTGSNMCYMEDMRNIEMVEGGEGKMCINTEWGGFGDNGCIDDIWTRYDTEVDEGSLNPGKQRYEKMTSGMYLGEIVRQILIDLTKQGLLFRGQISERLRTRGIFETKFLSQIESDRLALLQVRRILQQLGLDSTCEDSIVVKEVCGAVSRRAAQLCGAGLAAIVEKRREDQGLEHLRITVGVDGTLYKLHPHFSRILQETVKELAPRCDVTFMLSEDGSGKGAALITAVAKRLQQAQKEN
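test system = in-house recombinant HK5 (HKDC1) enzyme | amount = HKDC1 at 5 µg/mL | control set = DMSO-enzyme wells negative, buffer-substituted wells positive | compound = one dose of 20 µM, 1% DMSO | schedule = reaction time 90 min, room temperature, protected from light | technique = resorufin fluorescence at 613 nm | reagent = glucose with 1 mM ATP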
PfGluPho inh – PfG6PD (Plasmodium falciparum) enzyme inhibition; PfGluPho enzyme, NADPH resazurin-diaphorase fluorescence; inhibition, % at 20 µM; 350,000 tested, 0.78% active; AID 504690;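 active means inhibition reaching at least a set limit at 20 µM in the primary screen, cut at about 59% in these data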;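 further: 0% = DMSO wells with substrate and 100% = DMSO wells lacking glucose-6-phosphate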
Tb hexokinase – T. brucei hexokinase 1 inhibition. recombinant TbHK1, G6PDH-coupled NADH A340. inhibition, % at 10 µM. 220,000 tested, 0.11% active. AID 1430;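 active means inhibition of 50% or more in the single-dose primary screen; inactive means inhibition below 50%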
HKDC1 act conf2 – HKDC1 (human) activation, single-dose confirmed; shares compounds with HKDC1 inh; recombinant HKDC1, G6PDH/diaphorase resazurin fluorescence; stronger effect = lower value; inhibition, % at 20 µM; 740 tested, 14% active;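 active means inhibition at or below a set negative limit, negative inhibition meaning the enzyme was activated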
The depositor's hits bear a star; . = no result given.

SMILES | Diaph inh CS | G6PDH counter | HKDC1 inh | PfGluPho inh | Tb hexokinase | HKDC1 act conf2
O=C(Cn1ccc(NC(=O)OCc2ccccc2)nc1=O)NCCN1CCOCC1 | . | . | -5 | -2 | . | .
Fc1cccc(F)c1/C=N/NC(=S)Nc1cccnc1 | 9 | -3 | -13 | -6 | -16 | .
Cc1ccc2c(c1C)-c1c(ccc(C)c1C)C(=O)C2=O | . | . | 38* | 40 | . | 12
CC1=C(C(=O)N2CCOCC2)CC(CC(=O)NC2CCCC2)C(=O)N1CCCN1CCCC1=O (stereo not drawn) | . | . | . | -10 | . | .
C[C@H]1CCCCO[C@H](CN(C)Cc2ccc(C(=O)O)cc2)[C@@H](C)CN([C@@H](C)CO)C(=O)c2cc(NS(=O)(=O)c3cn(C)cn3)ccc2O1 | . | . | . | 30 | . | .
O=C(NCCc1ccccc1)C(c1cccs1)N(C(=O)CCl)c1ccc(Cl)cc1 (stereo not drawn) | 1 | -8 | 37* | -1 | -3 | 23
COc1ccc(-c2c(-c3cc(OC)cc(OC)c3)n(C)c3ccc(-c4cc(F)cc(OC)c4)cc23)cc1 | . | . | -2 | -12 | . | .
C=CCn1nc([N+](=O)[O-])nc1Sc1cccc2cccnc12 | 14 | 6 | -47 | 38 | 3 | -52*
COc1cc(OC)cc(C(=O)NC(=S)NNC(=O)c2cnccn2)c1 | 68* | -16 | -42 | -3 | -2 | -40*
O=S(=O)(NC1c2cccc3cccc(c23)C1N1CCN(CCO)CC1)c1ccccc1 (stereo not drawn) | 24 | 0 | -66 | -61 | -2 | -118*
COC1=CC(=O)C=C(OC)C1=O | . | . | 66* | 125* | . | 75
CC(C)(CC(=O)O)CC(=O)Nc1ccc2c(c1)ncn2CCc1ccccc1 | . | . | -4 | 1 | . | .
O=C(Nc1ccc(Oc2cccnc2)cc1)c1ccc([N+](=O)[O-])cc1 | -17 | 5 | 1 | 13 | 1 | .
COc1cc(Cl)c(C)cc1NC(=O)CCN1C(=O)NC(C)(C)C1=O | . | . | -3 | 23 | . | .
CC12CCC(C(=O)N/N=C/c3ccc(O)cc3O)(OC1=O)C2(C)C (stereo not drawn) | . | . | -39 | -44 | -43 | -35*
O=C(O)c1ccc2ncsc2c1 | . | . | 41* | 4 | -14 | 48
O=S(=O)(c1ccccc1)N1CCN=C1SCc1ccc(Cl)c(Cl)c1 | 12 | 19 | -4 | 21 | 6 | .
O=C(Nc1ccc2oc(=O)ccc2c1)c1cc2ccccc2o1 | 8 | 6 | -3 | 38 | -4 | .
O=C(NNC(=O)c1cccnc1)NC1CCCCC1 | 8 | 3 | -60 | -1 | 9 | -25
O=c1/c(=C/c2ccccn2)sc2nc3ccccc3n12 | 15 | -7 | -1 | 14 | 1 | .
CCc1ccc(S(=O)(=O)/N=C2/C=C(Sc3ncn[nH]3)C(=O)c3ccccc32)cc1 | 48 | 52* | 71* | 107* | 38 | 73
O=C(CN1C(=O)C2CCCCC2C1=O)Nc1cc([N+](=O)[O-])ccc1F (stereo not drawn) | . | . | -2 | 0 | . | .
CN1OC[C@@H]2CN(S(=O)(=O)c3cccc4ccccc34)[C@H](c3ccc(-c4cccnc4)cc3)C[C@@H]21 | . | . | . | 31 | . | .
O=C1NC(=S)N/C1=C/c1cc2c(cc1[N+](=O)[O-])OCO2 | . | . | -67 | 0 | . | -37*
O=C(CCl)N1c2ccccc2Sc2c1ccc1ccccc21 | . | . | 44* | 23 | . | 5
COC(=O)CCC(=O)OC1(C)C(=O)C2=CN(Cc3ccc4c(c3)OCO4)C(c3ccc(OC)cc3)=CC2=C(Br)C1=O (stereo not drawn) | . | . | 40* | 67* | . | -5
N=C1/C(=C\c2ccc(-c3cccc(Cl)c3)o2)C(=O)N=C2SC=C(c3ccccc3)N12 | 2 | -13 | -9 | -5 | 13 | .
COc1cccc(NC(=O)N(C)C[C@H]2Oc3ncc(Br)cc3C(=O)N([C@H](C)CO)C[C@H]2C)c1 | . | . | . | 2 | . | .
CCOC(=O)c1ccc(NC(=O)CSc2n[nH]c(-c3ccncc3)n2)cc1 | 51* | -24 | 40* | 23 | 2 | 50
Cc1ccc(S(=O)(=O)N2C[C@H]3[C@H]4C(=O)N(c5ccccc5)C(=O)[C@H]4C[C@H](OC(=O)NCc4ccccc4F)[C@@]3(O)C2)cc1 | . | . | . | -6 | . | .
